Measured values as given in the EternaBench riboswitch data.

Tested on: MS2 coat protein
Test: apparent Kd, MS2 coat protein; higher = weaker binding; RNA-MaP array; FMN 200 µM where present
Summary of the method: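 Green signal from SNAP-549-labelled MS2 coat protein was normalised to red-channel RNA signal and to the median Fmax of control clusters. The protein was titrated from 0.7 or 1.5 nM, doubling to 3 µM, without and then with constant ligand, over designs transcribed by stalled E. coli RNA polymerase on Illumina sequencing-chip clusters, in 100 mM Tris-HCl pH 7.5, 80 mM KCl, 4 mM MgCl2, BSA, DTT, yeast tRNA and Tween-20. The apparent Kd is the median of filtered per-cluster binding-curve fits.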

[1] = designed as: OFF switch for flavin mononucleotide, no ligand
[2] = ligand present: flavin mononucleotide, designed as: OFF switch for flavin mononucleotide
[3] = designed as: ON switch for flavin mononucleotide, no ligand
[4] = ligand present: flavin mononucleotide, designed as: ON switch for flavin mononucleotide

| Sequence | apparent Kd [1] [nM] | apparent Kd [2] [nM] | apparent Kd [3] [nM] | apparent Kd [4] [nM] |
| --- | --- | --- | --- | --- |
| ACAAGAUCAGGAUAUACAUGAGGAUCACCCAUGUAUUUCAAAAAAAAACUUUCUUUAUGUAGAAGGGAUCUUGU | 14.7 | 13.5 |  |  |
| AAAAUUUAUUGAGGAUAUUCAUACACUGCAUACGGAGAAGGCAAACAAUCAUGAGGACAUGAGGAUCACCCAUGUUGUGACCAU |  |  | 18.9 | 15.8 |
| UUGCACGUCGUAGGAUAUGUAGGAUAUUCCUACAUGAGGAUCACCCAUGUUGACAUGGAAGAAGGACAGAAGGACGAUGUCCAU |  |  | 686 | 10.9 |
| ACGUAUAGAGGAUAUAGUGAAUAUUACAUGAGGAUCACCCAUGUUCUUCAAAGUAUAUUUCUAGAAGGCUAAUGAA | 35 | 92.7 |  |  |
| UUUUUGAAGCUUCGUUAAUACAGUUAGGAUAUGAGAGACAUGAGGAUCACCCAUGUGCAUGUUGAUUAGAAGGAACAACUAUCU | 20.1 | 17.4 |  |  |
| AUAUCACAUGAGGAUCACCCAUGUCAGGAUAUGAUACUAUGUACUUCGGUACAUAGUAUCAGAAGGGAUAUGAA | 41.5 | 69.9 |  |  |
| CGAUAGUGUCGUUAUCCGUAGCGAACAUGAGGAUCACCCAUGUAGGAUAUGUUACUAAACUAGUAACAGAAGGGCGUGAGUCUU | 129 | 161 |  |  |
| GGACGUCACAUUCACAUGAGGAUCACCCAUGUCAAAAGACAUGAGGAUAUGGAUCCUAAUUGGAUCCAGAAGGCAUGGACGUCC |  |  | 1140 | 70.6 |
| AGUUAGAUAGCGAUAUGAUCGAGAGAUCAUGUCGCUAAAUUUAGAAGGACAUGAGGAUCACCCAUGUAGGAUAUGGGAGUAGAA |  |  | 143 | 59.3 |
| UCUGGAGGAAAACAGACGAAGUGGCCAGAAGGUGAAUGCCACAUGAGGAUCACCCAUGUUUCGAUCAAGGAUAUGGUUUCUCAC |  |  | 185 | 72.4 |
| GAUCACUGAGGAUAUACACAGAUACAAAGUAUCUGAGCGUGACAUGAGGAUCACCCAUGUAGAAGGCAGAGGUC | 190 | 769 |  |  |
| UUUGUUUGCGGAGGAUAUAUAAGUGGAUCACCCAUAGAAGGCCGAACAUGAGGAUCACCCAUGUUACAUGAGGAUCACCCAUGU | 45.8 | 51.5 |  |  |
| GGGUUUGGUGUGAGGAUAUGUUUGGGUAAACCCGGGCAGAAGGCACAUGAGGAUCACCCAUGUAAGCCGGGCCC | 14.9 | 14.7 |  |  |
| GCGUACAUAUCAGGAUAUCAUAUAAUUGUUUAACUCAGUGUAUACAUGAGGAUCACCCAUGUUCUUGAGAAGGGAUAUGUACGC | 9.08 | 9.76 |  |  |
| GACCCAAAUGAGAAGGUGUGUAUAAAUUAUGUACAAGGAUAUCGGUCGAGCGUGUUGACAUGAGGAUCACCCAUGUUGUGGGUU |  |  | 139 | 56.2 |
| UUCAUGUGAGGAUAUGUGAUCUGCUUUCUGUGUAGAUGAUCACAGAAGGCACAUGAGGAUCACCCAUGUAGAUC | 103 | 79.4 |  |  |
| UGUCGGAUGUAGAAGGGUAGUACAUGAGGAUCACCCAUGUUAACAUGGAAUACAGGAUAUGCGUAUAGUUUUUAUUAAAUUAUA | 108 | 44.3 |  |  |
| AAAUUGUCAGGAUAUCCAACUAUACGAAAUAUAUAUACACAGGAGAAGGGACAUGAGGAUCACCCAUGUUUGAA | 24.6 | 19.1 |  |  |
| AGAGCCGGCACUGAGGAUAUUCAUAUUAAAACAUGAGGAUCACCCAUGUAGGCCAGAAGGCCUUGGGAGAAGGCAGGUCGGCUCU |  |  | 407 | 29.5 |
| UCAUAAAUUCGAGGAUAUCGGUGAUAAAGAAGACGAGAAGGCGAUUAGAGAGAGAUGGUUAUAGACAUGAGGAUCACCCAUGUU |  |  | 33.9 | 24.1 |
| GCUCGGCCAAAAUAAAACGACGCGAAGGAUAUACACCUGGGUACUCCUACAUGAGGAUCACCCAUGUAGAAGGUCGCGGGCUUG | 45 | 46.4 |  |  |

| Sequence | apparent Kd [1] [nM] | apparent Kd [2] [nM] | apparent Kd [3] [nM] | apparent Kd [4] [nM] |
| --- | --- | --- | --- | --- |
| UGCACCAACGAGAAGGCACAGAUCCAGCUCUUGACAUGAGGAUCACCCAUGUGAGGAUAUCGUAGGUGCGAAUUGGGACAAUCU | 11 | 98.2 |  |  |
| CAUUAAUUAAUUAGUUUAUACAUACAGGAUAUGUUACAUGAGGAUCACCCAUGUUUACAUGGGAUACAGAAGGGUAAAUAAAGA | 477 | 310 |  |  |
| UGAUCGAGAGAUCUUAGAUUCUGGUAGGAUAUACAUUAUAGAAGUUAUACAUGAGGAUCACCCAUGUAGAAGGACUAGAGUCUA | 5.73 | 7.54 |  |  |
| AUAUCUAUGUAAGGAUAUAGAUGGUAUACGCCUCCGACAUGAGGAUCACCCAUGUUAUAUUUUGUCUAGAAGGUACAUUGUCGG |  |  | 383 | 305 |
| UGAAAUCAUGUAGGAUAUGCAUGGCGAAGCUACGCAGAAGGACAUGAGGAUCACCCAUGUUAUAGCUACCCAAUUCGGUGGCAA | 56.3 | 152 |  |  |
| AUGUCUCUAGGAUAUUAGCGGAUCUACAUGAGGAUCACCCAUGUCGUGUCGCAGAUGUGCUGAGAAGGAGAGCACA | 15.2 | 19 |  |  |
| UUUUAACAUGAGGAUCACCCAUGUGAGGAUAUCGAAAUUUAUAUUAAUAUUAUUUUAUCGAGAAGGCACAUUUU | 96.1 | 124 |  |  |
| GACAUGAGGAUCACCCAUGUCCAACCAGAAGGCCAGAAACCAGGCCCUUGUAUCGGGCUUGGGAUGGAGGAUAUGGGCGCCGAA |  |  | 61.4 | 31.6 |
| UAAUCUCAGAUAGGAUAUAUAGGAUGAUUUAAGACCGAACAUGAGGAUCACCCAUGUGAUUAUUUGUAGAAGGAUCAAUGACCC |  |  | 72.4 | 79.2 |
| GGUACUCAAAGAGUACUGAGUCGAACAUGAGGAUCACCCAUGUAGGAUAUGCGAGUUUUGAAUUUGCAGAAGGACAUUUGCAGC | 9.34 | 10.8 |  |  |
| UUACUAUAACAGAAGGGUAGAUAGUAUAUAAAUGCAGGAUAUGUUACAUGAGGAUCACCCAUGUUUCACCCACAUGAGGAUCAC | 28.5 | 40.7 |  |  |
| GUGCGUGGCUAGGAUAUUGUGGAGUUUUGUCAGCGAGAAGGAGCCACAUGAGGAUCACCCAUGUGGUGUUGCUC |  | 67.5 |  |  |
| AGAAACAGAGGAUAUCGCGGACAGCACAUGAGGAUCACCCAUGUGAUGCUCCGCGGGCCGCGAGAAGGCUGAAAUG | 15.1 | 36.8 |  |  |
| ACUAUACGAGGAUAUACUGUCAGUACUCAGAGGUUAAUGUGACAUGAGGAUCACCCAUGUAGAAGGCGUUUACU | 28.9 | 31.3 |  |  |
| UUUAAUUAGUAGAAGGACGGAGAGUAAGAAGUCGUAGGAUAUACAUAAGACAUGAGGAUCACCCAUGUGUGUAUGUUGGGUAGG | 6.57 | 7.72 |  |  |
| GUGUACAGAGGAUAUACAUGGGCAUGAAAACAUGCAUCUUCACAUGAGGAUCACCCAUGUAGAAGGCUGUACAC | 24.6 | 16.9 |  |  |
| UUAAAUCAUGUAGGAUAUGCAUGGCGAAGCUACGCAGAAGGACAUGAGGAUCACCCAUGUUAUAGCUACCGAAUAAGGUGGCAA |  | 224 |  |  |
| CCUAGAUAGGGAGGAUAUCACGACCAUCCCGGCGAUCCAACUACAUGAGGAUCACCCAUGUGGUGUGAGAAGGCCCAAUAAUAG | 220 | 75.4 |  |  |
| GGGUGAGCUCAAGGAUAUCCAAAUCGGUUACAUGAGGAUCACCCAUGUCCGGGCGAAUAAAGGCCGGAGAAGGUGAGGGCCCUC |  |  | 67.5 | 180 |
| CCAGCAACAUGAGGAUCACCCAUGUAGGAUAUCGCUAUUGUAAUCAUGAAACAUGAUUACAAUAGCGAGAAGGACAUAUGCUAA | 9.29 | 10.2 |  |  |
| UGAGUAGCGAAACAACGCACAUGAGGAUCACCCAUGUCUACACAGGAUAUGCGACGCUCCAGUUAGCAGAAGGGUGAACUCAAA |  |  | 36.4 | 89.7 |
